The results in this text go back to ChEMBL document CHEMBL1150398, “Design and synthesis of 7-alkoxy-4-heteroarylamino-3-quinolinecarbonitriles as dual inhibitors of c-Src kinase and nitric oxide synthase” (Bioorg Med Chem, 2008).

As usually defined, the IC50 is the concentration that gives 50% inhibition. A word on the GI50: it is the concentration giving 50% growth inhibition. The low end stands for greater sensitivity of the cells, the high end for lower sensitivity of the cells. The TGI is the concentration at which net growth stops. Lower therefore signals more potent growth arrest.

Assay [1] has as its target T1, Nitric oxide synthase, inducible (Mus musculus, UniProt P29477).
T1 sequence (P29477 whole entry): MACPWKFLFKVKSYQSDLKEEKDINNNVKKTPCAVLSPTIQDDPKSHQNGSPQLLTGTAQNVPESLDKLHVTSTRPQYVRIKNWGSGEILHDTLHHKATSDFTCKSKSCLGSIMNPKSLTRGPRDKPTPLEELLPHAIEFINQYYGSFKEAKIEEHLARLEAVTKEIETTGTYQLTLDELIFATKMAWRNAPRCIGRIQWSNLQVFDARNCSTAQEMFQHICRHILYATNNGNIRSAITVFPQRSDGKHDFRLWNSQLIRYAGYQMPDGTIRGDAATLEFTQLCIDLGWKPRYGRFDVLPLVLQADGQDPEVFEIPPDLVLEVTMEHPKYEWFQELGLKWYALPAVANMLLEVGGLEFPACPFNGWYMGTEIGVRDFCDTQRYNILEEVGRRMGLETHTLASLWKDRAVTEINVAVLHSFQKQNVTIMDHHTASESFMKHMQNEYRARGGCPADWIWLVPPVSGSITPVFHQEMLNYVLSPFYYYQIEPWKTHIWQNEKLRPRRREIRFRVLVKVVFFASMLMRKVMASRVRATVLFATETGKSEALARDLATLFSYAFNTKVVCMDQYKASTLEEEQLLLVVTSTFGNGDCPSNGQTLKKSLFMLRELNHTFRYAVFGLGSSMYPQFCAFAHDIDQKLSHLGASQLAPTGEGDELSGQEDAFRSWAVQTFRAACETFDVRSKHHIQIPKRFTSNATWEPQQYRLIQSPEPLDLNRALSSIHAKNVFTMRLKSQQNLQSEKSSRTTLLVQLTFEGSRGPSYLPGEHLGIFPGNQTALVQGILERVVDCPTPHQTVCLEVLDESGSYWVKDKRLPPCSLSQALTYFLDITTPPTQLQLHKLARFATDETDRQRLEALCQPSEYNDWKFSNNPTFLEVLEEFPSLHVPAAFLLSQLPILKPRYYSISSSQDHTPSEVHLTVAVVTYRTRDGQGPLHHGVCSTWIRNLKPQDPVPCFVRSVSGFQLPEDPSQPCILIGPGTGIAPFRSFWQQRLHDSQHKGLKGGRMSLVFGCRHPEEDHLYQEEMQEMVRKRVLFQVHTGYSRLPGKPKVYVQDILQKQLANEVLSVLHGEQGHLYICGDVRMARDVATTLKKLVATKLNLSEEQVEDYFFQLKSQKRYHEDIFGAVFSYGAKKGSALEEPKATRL
Nature of the assay: Inhibition of inducible nitric oxide synthetase in LPS-stimulated mouse ANA1 macrophages. The procedure, abridged:
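ANA-1 macrophages grown in DMEM with 10% heat-inactivated FBS and 2 mM L-glutamine, 37 °C, 5% CO₂, 10⁵ cells/mL prepared the day before. Cells stimulated with LPS for 24 h, collected, then given assay buffer, L-arginine substrate and DAF-FM DA tracer. Reaction started with 0.1 mM NADPH, 37 °C 30 min, washed, fluorescence read. Triplicate, mean of three.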

Another assay deals with HT-29. Nature of the assay: Antiproliferative activity against human HT29 cells after 48 hrs by sulforhodamine B assay. As to conditions: HT-29, 48 h; for CC50: read-out: LC50 (the source's name). It counts as functional, cell-based. Put shortly:
(§1)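 SRB assay: cells plated in 96-well plates, mostly at 20,000 cells/well, pre-incubated 24 h without drug. Compounds added in 10-fold dilutions from highest soluble concentration, 48 h further incubation. Cells fixed in situ, washed, dried, SRB stained; proliferation inhibition from change in total optical density after 48 h treatment.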
On the technique in general: The SRB assay estimates cell density from bound dye.

In a further assay the test system is HepG2. Kind of assay: Antiproliferative activity against human HepG2 cells after 48 hrs by sulforhodamine B assay. The class given is functional, cell-based. As to conditions: HepG2, 48 h; for CC50: read-out: LC50 (the source's name). Put shortly: as §1
Assay [2] concerns the target T2, Proto-oncogene tyrosine-protein kinase Src (Homo sapiens, UniProt P12931). Nature of the assay: Inhibition of human recombinant cSrc by fluorescence polarization assay.
Assay [3] has as its target T2, Proto-oncogene tyrosine-protein kinase Src. Nature of the assay: Inhibition of human recombinant cSrc by ELISA. In general terms: In an ELISA, binding on a coated surface is turned into a signal by an enzyme label.

T2 sequence (P12931 2-536 limits assumed): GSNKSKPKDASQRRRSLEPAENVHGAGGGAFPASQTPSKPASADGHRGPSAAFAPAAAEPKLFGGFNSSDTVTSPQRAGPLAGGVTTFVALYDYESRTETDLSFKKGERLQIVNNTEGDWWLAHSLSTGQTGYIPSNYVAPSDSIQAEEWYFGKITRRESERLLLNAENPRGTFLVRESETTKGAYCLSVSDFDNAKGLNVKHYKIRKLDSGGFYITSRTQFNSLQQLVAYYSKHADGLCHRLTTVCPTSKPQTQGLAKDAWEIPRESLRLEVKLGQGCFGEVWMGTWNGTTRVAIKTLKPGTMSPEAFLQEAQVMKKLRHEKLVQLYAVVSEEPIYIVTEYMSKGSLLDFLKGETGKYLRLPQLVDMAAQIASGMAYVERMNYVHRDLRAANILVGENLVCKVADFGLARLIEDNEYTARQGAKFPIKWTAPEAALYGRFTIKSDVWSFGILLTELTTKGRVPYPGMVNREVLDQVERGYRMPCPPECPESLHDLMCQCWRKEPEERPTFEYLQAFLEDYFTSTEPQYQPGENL

For the compound `COc1cc2c(Nc3nc4ccccc4s3)c(C#N)cnc2cc1OCCN1CCCCC1`, it took 44.8 µM to reach half-maximal inhibition in assay [1] (IC50).

`COc1cc2c(Nc3nc4ccccc4s3)c(C#N)cnc2cc1OCCCN1CCN(C)CC1` registered a 50% inhibitory concentration (IC50) in assay [1] of 98 µM.

For `Cc1ccc2nc(Nc3c(C#N)cnc4cc(OCCCN5CCN(C)CC5)c(C)cc34)sc2c1`, 12.7 µM corresponded to half-maximal inhibition in assay [1] (IC50).

Consider `COc1cc2c(Nc3nc4ccc(OC(F)(F)F)cc4s3)c(C#N)cnc2cc1OCCCN1CCN(C)CC1`, for which, in assay [1], inhibition was half-maximal at 65.6 µM (IC50).

For `Cc1ccc2nc(Nc3c(C#N)cnc4cc(OCCCN5CCCCC5)c(C)cc34)sc2c1`, in the assay on HT-29, it took 5.59 µM to inhibit growth by half (GI50), it took 6.58 µM to reach half-maximal inhibition (IC50), the TGI is > 10 µM and the CC50 was > 10 µM. In addition, half-maximal inhibition in assay [1] (IC50) required 313 µM. Further, in the assay on HepG2, it took 4.85 µM to inhibit growth by half (GI50), the IC50 was 7.61 µM, the TGI was 9.25 µM and the CC50 was > 10 µM.

In the case of `Cc1cc2c(Nc3nc4ccccc4[nH]3)c(C#N)cnc2cc1OCCCN1CCN(C)CC1`, the IC50 in assay [2] is > 1 µM; in assay [1], 15.5 µM.

Compound `COc1cc2c(Nc3nc4ccccc4s3)c(C#N)cnc2cc1OCCN1CCN(C)CC1` displayed an IC50 in assay [1] of 2.18 µM.

`N=C(N)NOCC[C@H](N)C(=O)O` [CANAVANINE] yielded an IC50 in assay [1] of 60 µM.

In the case of `Cc1cc2c(Nc3nc4ccccc4s3)c(C#N)cnc2cc1OCCCN1CCOCC1`, the IC50 in assay [1] amounted to 139 µM.

On to `Cc1cc2c(Nc3ccccn3)c(C#N)cnc2cc1OCCCN1CCN(C)CC1`, for which the IC50 in assay [1] came out at 18.6 µM.

In turn, `Cc1cc2c(Nc3nc4ccccc4s3)c(C#N)cnc2cc1OCCCN1CCCCC1` displayed an IC50 in assay [1] of 412 µM.

With `COc1cc(Nc2c(C#N)cnc3cc(OCCCN4CCN(C)CC4)c(OC)cc23)c(Cl)cc1Cl` [BOSUTINIB], in the assay on HT-29, the GI50 is 1.17 µM, the IC50 amounted to 3.87 µM, the TGI came to 6.5 µM and the CC50 is > 10 µM. Moreover, in the assay on HepG2, the GI50 was found to be 1.15 µM, the IC50 was 3.91 µM, the TGI turned out to be 7.66 µM and the CC50 is > 10 µM.

As for `COc1cc2c(Nc3nc4ccccc4[nH]3)c(C#N)cnc2cc1OCCCN1CCN(C)CC1`, the IC50 in assay [1] is 18.1 µM.

Take `COc1cc2c(Nc3nc4ccccc4s3)c(C#N)cnc2cc1OCCN1CCOCC1`: the IC50 was > 1 µM in assay [3] and 26.7 µM in assay [1].

`Nc1nccs1` [AMINOTHIAZOLE] returned an IC50 in assay [1] of 18 µM.

`Cc1cc2c(Nc3nc4ccc(OC(F)(F)F)cc4s3)c(C#N)cnc2cc1OCCCN1CCN(C)CC1` displayed an IC50 in assay [1] of 16.3 µM.
